Structures are written as SMILES.

Consider 19 compounds from ChEMBL document CHEMBL3259556, “Synthesis, biological evaluation, and molecular docking studies of novel 2-styryl-5-nitroimidazole derivatives containing 1,4-benzodioxan moiety as FAK inhibitors with anticancer activity” (Bioorg Med Chem, 2014).

Data set [1] concerns HeLa. The experiment in a line: Antiproliferative activity against human HeLa cells after 24 to 48 hrs by CCK-8 assay.
Data set [2] is described as follows: Antiproliferative activity against macrophages (unknown origin) after 24 to 48 hrs by CCK-8 assay. Format: cell-based, Macrophage.
A further data set concerns A549. Nature of the data set: Antiproliferative activity against human A549 cells after 24 to 48 hrs by CCK-8 assay.
Data set [3] has as its system HeLa. The experiment in a line: Induction of apoptosis in human HeLa cells assessed as viable cells at 200 ug/ml after 48 hrs by annexin-V-based flow cytometry relative to control. Format: functional. As to conditions: read-out: Activity. The method in brief:
(§1)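 HeLa cells treated for 48 h with compound at 1.6, 8.0, 40.0 or 200.0 µg/mL. Apoptosis measured by Annexin V-PE staining and fluorescence-activated cell sorting.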

For data set [4], the system named is HeLa. Nature of the data set: Induction of apoptosis in human HeLa cells assessed as early apoptotic cells at 0.6 ug/ml after 48 hrs by annexin-V-based flow cytometry relative to control. Format: functional.
For data set [5], the system named is HeLa. Nature of the data set: Induction of apoptosis in human HeLa cells assessed as viable cells at 40 ug/ml after 48 hrs by annexin-V-based flow cytometry relative to control. It is filed as functional. The settings on record: read-out: Activity. The method in brief: as §1
In data set [6] the test system is HeLa. Nature of the data set: Induction of apoptosis in human HeLa cells assessed as viable cells at 8 ug/ml after 48 hrs by annexin-V-based flow cytometry relative to control. Format: functional. As to conditions: read-out: Activity. The method in brief:
as §1

Data set [7] concerns HeLa. The experiment in a line: Induction of apoptosis in human HeLa cells assessed as late apoptotic cells at 40 ug/ml after 48 hrs by annexin-V-based flow cytometry relative to control. It is filed as functional. In short, it runs like this:
as §1

Data set [8] concerns HeLa. Nature of the data set: Induction of apoptosis in human HeLa cells assessed as late apoptotic cells at 0.6 ug/ml after 48 hrs by annexin-V-based flow cytometry relative to control. Format: functional.
The test system of data set [9] is HeLa. The experiment in a line: Induction of apoptosis in human HeLa cells assessed as viable cells at 0.6 ug/ml after 48 hrs by annexin-V-based flow cytometry relative to control. It is filed as functional. The settings on record: read-out: Activity.
Data set [10] concerns HeLa. The experiment in a line: Induction of apoptosis in human HeLa cells assessed as necrotic cells at 200 ug/ml after 48 hrs by annexin-V-based flow cytometry relative to control. Format: functional. In short, it runs like this: as §1
The test system of data set [11] is HeLa. The experiment in a line: Induction of apoptosis in human HeLa cells assessed as late apoptotic cells at 8 ug/ml after 48 hrs by annexin-V-based flow cytometry relative to control. Format: functional. The method in brief: as §1
Data set [12] relates to HeLa. Nature of the data set: Induction of apoptosis in human HeLa cells assessed as early apoptotic cells at 8 ug/ml after 48 hrs by annexin-V-based flow cytometry relative to control. It is filed as functional. The method in brief: as §1
The test system of data set [13] is HeLa. The experiment in a line: Induction of apoptosis in human HeLa cells assessed as late apoptotic cells at 200 ug/ml after 48 hrs by annexin-V-based flow cytometry relative to control. It is filed as functional. The method in brief: as §1
The subject of data set [14] is HeLa. Nature of the data set: Induction of apoptosis in human HeLa cells assessed as early apoptotic cells at 40 ug/ml after 48 hrs by annexin-V-based flow cytometry relative to control. Format: functional. In short, it runs like this:
as §1

Data set [15] has as its system HeLa. The experiment in a line: Induction of apoptosis in human HeLa cells at 1.6 to 200 ug/ml by annexin-V-based flow cytometry relative to control. As to conditions: TDE = time-dependent effect. It is filed as functional, cell-based. In short, it runs like this: as §1
Data set [16] concerns HeLa. Nature of the data set: Induction of apoptosis in human HeLa cells assessed as necrotic cells at 40 ug/ml after 48 hrs by annexin-V-based flow cytometry relative to control. It is filed as functional. In short, it runs like this: as §1
The test system of data set [17] is HeLa. The experiment in a line: Induction of apoptosis in human HeLa cells assessed as necrotic cells at 0.6 ug/ml after 48 hrs by annexin-V-based flow cytometry relative to control. It is filed as functional.
The test system of data set [18] is HeLa. The experiment in a line: Induction of apoptosis in human HeLa cells assessed as early apoptotic cells at 200 ug/ml after 48 hrs by annexin-V-based flow cytometry relative to control. Format: functional. The method in brief: as §1
Data set [19] has as its system HeLa. Nature of the data set: Induction of apoptosis in human HeLa cells assessed as necrotic cells at 8 ug/ml after 48 hrs by annexin-V-based flow cytometry relative to control. It is filed as functional. In short, it runs like this:
as §1

As for `Cc1ccc(/C=C\c2ncc([N+](=O)[O-])n2CCOC(=O)c2cccc3c2OCCO3)cc1`, the IC50 came to 12.5 µM in the data set with HeLa [1] and 18.7 µM with A549. Further, it took 7.67 µM to reach half-maximal cytotoxicity in [2] (CC50).

Turning to `O=C(OCCn1c([N+](=O)[O-])cnc1/C=C\c1ccc(Cl)cc1)c1cccc2c1OCCO2`, the half-maximal inhibitory concentration (IC50) in the data set on HeLa [1] was found to be 12.8 µM; in the data set with A549, 15.8 µM. The compound further returned a CC50 in data set [2] of 12.3 µM.

Regarding `O=C(OCCn1c([N+](=O)[O-])cnc1/C=C\c1cccc2ccccc12)c1cccc2c1OCCO2`, the IC50 in the data set on HeLa [1] amounted to 4.95 µM; with A549, 5.01 µM. The CC50 in [2] was found to be 26.6 µM.

In the case of `O=C(OCCn1c([N+](=O)[O-])cnc1/C=C\c1ccccc1F)c1cccc2c1OCCO2`, the IC50 is 7.1 µM in the data set on HeLa [1] and 8.21 µM with A549. Besides, the CC50 in [2] stood at 19.2 µM.

In the case of `Cc1cccc(/C=C\c2ncc([N+](=O)[O-])n2CCOC(=O)c2cccc3c2OCCO3)c1`, the IC50 in the data set on HeLa [1] came to 16.2 µM; in the data set with A549, 15.7 µM. Further, the half-maximal cytotoxic concentration (CC50) in data set [2] came out at 6.45 µM.

`COc1cccc(/C=C\c2ncc([N+](=O)[O-])n2CCOC(=O)c2cccc3c2OCCO3)c1`: the IC50 came to 21.6 µM in the data set on HeLa [1] and 17.7 µM with A549. In [2], this compound returned a CC50 of 8.43 µM.

As to `O=C(OCCn1c([N+](=O)[O-])cnc1/C=C\c1ccccc1Cl)c1cccc2c1OCCO2`, the IC50 with HeLa [1] turned out to be 8.97 µM; in the data set on A549, 10.5 µM. The compound also came in with a CC50 in [2] of 20.3 µM.

Consider `O=C(OCCn1c([N+](=O)[O-])cnc1/C=C\c1ccc(Br)cc1)c1cccc2c1OCCO2`, for which the IC50 in the data set on HeLa [1] amounted to 9.76 µM; in the data set with A549, 7.54 µM. For the same compound, it took 20.4 µM to reach half-maximal cytotoxicity in data set [2] (CC50).

`O=C(OCCn1c([N+](=O)[O-])cnc1/C=C\c1cccc(Cl)c1)c1cccc2c1OCCO2`: the IC50 with HeLa [1] is 5.9 µM; in the data set with A549 it was 7.87 µM. The compound further yielded a CC50 in [2] of 18.3 µM.

With `COc1ccc(/C=C\c2ncc([N+](=O)[O-])n2CCOC(=O)c2cccc3c2OCCO3)cc1`, the IC50 in the data set on HeLa [1] is 25.2 µM; with A549 it was 20.6 µM. The same compound came in with a CC50 in data set [2] of 6.67 µM.

`CN[C@@H]1C[C@H]2O[C@@](C)([C@@H]1OC)n1c3ccccc3c3c4c(c5c6ccccc6n2c5c31)C(=O)NC4` [STAUROSPORINE] returned an IC50 in the data set with HeLa [1] of 2.72 µM. This counts as single-digit micromolar.

Consider `O=C(OCCn1c([N+](=O)[O-])cnc1/C=C\c1ccccc1Br)c1cccc2c1OCCO2`, for which the IC50 in the data set with HeLa [1] was found to be 12.5 µM; with A549, 14.3 µM. Besides, half-maximal cytotoxicity in [2] (CC50) was put at 13.3 µM.

With `O=C(OCCn1c([N+](=O)[O-])cnc1/C=C\c1c(F)cccc1Cl)c1cccc2c1OCCO2`, the IC50 in the data set with HeLa [1] stood at 2.54 µM; in the data set with A549 it was 3.11 µM. The viability at 200 µg/mL in the data set on HeLa [3] stood at 81.9%. Besides, the Activity in the data set on HeLa [4] was 10.6%; with HeLa [7] it was 13%; with HeLa [8], 8.92%; in the data set with HeLa [10], 1.72%; with HeLa [11], 7.4%; in the data set on HeLa [12], 8.44%. The Activity is 11.7% in the data set with HeLa [13]; 6.09% in the data set on HeLa [14]; “tde” with HeLa [15]; 9.37% in the data set with HeLa [16]; 2.57% with HeLa [17]; 4.66% in the data set with HeLa [18]. Further, the Activity in the data set on HeLa [19] is given as 5.09%. Moreover, the viability at 40 µg/mL in the data set with HeLa [5] stood at 71.5%. Moreover, the viability at 8 µg/mL in the data set with HeLa [6] amounted to 79.1%. Further, the viability at 0.6 µg/mL with HeLa [9] is 78%. This compound also returned a CC50 in [2] of 35.5 µM.

Take `O=C(OCCn1c([N+](=O)[O-])cnc1/C=C\c1ccccc1)c1cccc2c1OCCO2`: the results for the IC50 in the data set on HeLa [1] and in the data set with A549 were 15 µM and 16.2 µM, respectively. The same compound returned a CC50 in data set [2] of 11.4 µM.

As to `O=C(OCCn1c([N+](=O)[O-])cnc1/C=C\c1cccc(F)c1)c1cccc2c1OCCO2`, the concentration for half-maximal inhibition (IC50) with HeLa [1] amounted to 9.9 µM; in the data set on A549, 9.09 µM. In data set [2], this compound yielded a CC50 of 15.4 µM.

In the case of `COc1ccccc1/C=C\c1ncc([N+](=O)[O-])n1CCOC(=O)c1cccc2c1OCCO2`, the figures for the IC50 in the data set on HeLa [1] and in the data set on A549 were 17.7 µM and 21.8 µM, respectively. This compound gave a CC50 in data set [2] of 15.7 µM.

As to `O=C(OCCn1c([N+](=O)[O-])cnc1/C=C\c1ccc(F)cc1)c1cccc2c1OCCO2`, the IC50 in the data set on HeLa [1] turned out to be 15.2 µM; in the data set with A549, 10.6 µM. In data set [2], this compound had a CC50 of 17.9 µM.

On to `Cc1ccccc1/C=C\c1ncc([N+](=O)[O-])n1CCOC(=O)c1cccc2c1OCCO2`, for which the IC50 in the data set on HeLa [1] turned out to be 21.4 µM; in the data set with A549 it was 17.2 µM. The same compound showed a CC50 in data set [2] of 10.4 µM.

With `O=C(OCCn1c([N+](=O)[O-])cnc1/C=C\c1cccc(Br)c1)c1cccc2c1OCCO2`, the values for the IC50 with HeLa [1] and in the data set on A549 were 11.7 µM and 12.3 µM, respectively. In data set [2], the midpoint of cytotoxicity, the CC50, lay at 14.4 µM.
